The EternaBench riboswitch data

How the values were obtained:
[1] = test system: MS2 coat protein; assay: apparent Kd, MS2 coat protein; higher = weaker binding; RNA-MaP array; tryptophan 2.4 mM where present
Method in brief: (§1)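 Stalled E. coli RNA polymerase produced the designs on Illumina sequencing-chip clusters. SNAP-549-labelled MS2 coat protein was added from 0.7 or 1.5 nM, doubling to 3 µM, without and then with constant ligand, in 100 mM Tris-HCl pH 7.5, 80 mM KCl, 4 mM MgCl2, BSA, DTT, yeast tRNA and Tween-20. The apparent Kd is the median of filtered per-cluster fits of green signal normalised to red-channel RNA signal and control-cluster median Fmax.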

[2] = test system: MS2 coat protein; assay: apparent Kd, MS2 coat protein; higher = weaker binding; RNA-MaP array; theophylline 2 mM where present
Method in brief: as §1

[3] = designed as: OFF switch for tryptophan, no ligand
[4] = ligand present: tryptophan, designed as: OFF switch for tryptophan
[5] = designed as: ON switch for tryptophan, no ligand
[6] = ligand present: tryptophan, designed as: ON switch for tryptophan
[7] = designed as: ON switch for theophylline, no ligand
[8] = ligand present: theophylline, designed as: ON switch for theophylline

Sequence | apparent Kd [1, 3] [nM] | apparent Kd [1, 4] [nM] | apparent Kd [1, 5] [nM] | apparent Kd [1, 6] [nM] | other results
AAACUUCGCAUAGGAAAACUAUGUGAAGAUCGAGGACCGGUACGGCCGCCACUCGUCCUCAACAUGAGGAUCACCCAUGUAAUAA | 21.1 | 30 |  |  | 
AACAUACAGUUUUAGGUGGAUAUAAGGCGGCGAGGACCGGUACGGCCGCCACUCGCGUACAUGAGGAUCACCCAUGUCUGAAGCU |  |  | 60.3 | 46.5 | 
AACAUGAGGAUCACCCAUGUCCUCGUGUACCGAGGACCGGUACGGCCGCCACUCGGUUCUCGCGAGGAUGGUCAAAGACUAUCCA |  |  | 417 | 470 | 
AAUAAGAUCCUCAUGUGAGUCGUACCAUAACGAGGACCGGUACGGCCGCCACUCGAACAUGAGGAUCACCCAUGUAGGUACGACA |  |  | 118 | 176 | 
AAUAAUAGGUGAUCUUGAGUCGUACCGUAACGAGGACCGGUACGGCCGCCACUCGAACAUGAGGAUCACCCAUGUAUGUAUGAUA |  |  | 90 | 117 | 
AAUACAGUGUCGGCCGCCACUGAAACAUGACAUGAGACAUGAGGAUCACCCAUGUACAUAAUAAACAGGACCGGGACCCAUGUAU |  |  | 37.9 | 15.5 | 
AAUUAUCAGUCGGCCGCCACUGACACAUGAGGAUCACCCAUGUAACAUGGGUAAAAUUAACUGAACAGGACCGGGACAAAGGCUA | 378 | 499 |  |  | 
AAUUCAAUUUUCUUGAUGUAUUAUAUAUUUCGAGGACCGGUACGGCCGCCACUCGUUAAUUACAUGAGGAUCACCCAUGUUAGCU | 16.8 | 14 |  |  | 
ACACAAUACAUGAGGAUCACCCAUGUAAAACGAGGACCGGUACGGCCGCCACUCGAAUACAGGAAACCUCGGAAUAUUAAGUGAA | 51.8 | 38 |  |  | 
AGACUGUAAAGUCUACCGGUCAACAAUAAUCGAGGACCGGUACGGCCGCCACUCGAUGUGAUAUACACAUGAGGAUCACCCAUGU |  |  | 16.2 | 15.5 | 
AGAGCAUUGACGGCCGCCACUUAUGUCACAUGAGGAUCACCCAUGUGAUGGGUGAUAGCCCGGUUGAGGACCGGGUCAAUGCUCA |  |  | 12.7 | 17.9 | 
AGAUUCGACACGGCCGCCACUCGUGACAGAUUUCGCAGUGGUCAACAUGAGGAUCACCCAUGUCUGAGGACCGGGUGUUGAGUCU | 33.5 | 474 |  |  | 
AGGUACGAAAACGUGGGUGAGUCGUACCAACGAGGACCGGUACGGCCGCCACUCGAAUAAACAUGAGGAUCACCCAUGUAAUAAU |  |  | 42.4 | 107 | 
AGUUUAGACACGGCCGCCACUCGUGACAGAUUUCGCAGUGGUCUACAUGAGGAUCACCCAUGUCUGAGGACCGGGUGUUGAGUUU | 144 | 433 |  |  | 
AUAAAUAAUAAAUAAGAUAAAAUGGGUGAACGAGGACCGGUACGGCCGCCACUCGGACAUGAGGAUCACCCAUGUCCAUGUGAAA | 20.2 | 27.6 |  |  | 
AUAAAUGGGUUAAUUAGUUUUAGGUCCAGUCGAGGACCGGUACGGCCGCCACUCGUCCCAAGUUACAUGAGGAUCACCCAUGUUA | 46.6 | 67.5 |  |  | 
AUAAUAAUGUCGGCCGCCACUAUAAACAUGAGGAACAUGAGGAUCACCCAUGUAUGAGGAUCACCUAGGACCGGGACUAAUAUUA | 47.6 | 43.3 |  |  | 
AUACAUGAGGAUCACCCAUGUCCUCGUGAUCGAGGACCGGUACGGCCGCCACUCGGUCCUCGCGAGGAGGAGUCAAAGACUCCUA |  |  | 178 | 128 | 
AUCAUAAUAGCCUCGUGUAAUUAAAUGGAACGAGGACCGGUACGGCCGCCACUCGAUAUAAACAUGAGGAUCACCCAUGUAAGCA | 65.5 | 58.3 |  |  | 
AUCUUUGACGAUCUGGGAAAACCAGAUCGGCGAGGACCGGUACGGCCGCCACUCGUGUAUAAUAUACAUGAGGAUCACCCAUGUA |  |  | 40.4 | 29.6 | 
AUGGUAAGAACAUGAGGAUCACCCAUGUGACGAGGACCGGUACGGCCGCCACUCGUACCUUAGUCGUCGAACAGAGGAUUCAUGU |  |  | 89.2 | 66 | 
CAAUAAGUACCGGUCCUCAGAUCCUCAUGACGAGGACCGGUACGGCCGCCACUCGAAACAUGAGGAUCACCCAUGUAAUAAUAAU | 23 | 28.4 |  |  | 
CACGAAAGAUCGGCCGCCACUAACCUGUGUGUACUAGCACAUGAGGAUCACCCAUGUUCUUGCGUUAGGACCGGGAUUGAGCGUG | 23 | 21.7 |  |  | 
CACGAAAGAUCGGCCGCCACUCAUGUUUCUUACAUGAGGAUCACCCAUGUAUUUUCUUUCUUUUAGAGGACCGGGAUCGAGCGUG |  |  | 40.8 | 18.4 | 
CCACUUUCUUUUAUCUUUCUUUCUUUGUUACGAGGACCGGUACGGCCGCCACUCGUGGUGUGUGGUACAUGAGGAUCACCCAUGU |  |  | 23.7 | 22.4 | 
CCAUGCAGGUCGGCCGCCACUACACACAUGAGGAUCACCCAUGUAGUUACUGGGUGAAGUGGCAGUAGGACCGGGACCUGCACAU |  |  | 311 | 729 | 

Sequence | apparent Kd [1, 3] [nM] | apparent Kd [1, 4] [nM] | apparent Kd [1, 5] [nM] | apparent Kd [1, 6] [nM] | other results
CCUCAUGAACAUGAGGAUCACCCAUGUACACGAGGACCGGUACGGCCGCCACUCGAAUAACCUAAAUAUAAAUAAUAAUAAUAGG | 15.8 | 43 |  |  | 
CGAUAUAAGACGGCCGCCACUAUUAAGUAACAAAAUAAACAUGAGGAUCACCCAUGUACAUGGGAUAGGACCGGGUCCAAUAACG |  |  | 163 | 76.9 | 
CGUAGUAUCAGACAUGAGGAUCACCCAUGUCGAGGACCGGUACGGCCGCCACUCGGCAGUUUGCGUCCUCAGGUACUCCAGGUAA | 15.9 | 18.8 |  |  | 
CGUAUUGGAAACAGUACGAGUGAUCCGGUCCGAGGACCGGUACGGCCGCCACUCGAUAUAAAUAAACAUGAGGAUCACCCAUGUA | 16.2 | 25.7 |  |  | 
GAGAGAGGAGUGCGGCGUGUUCCGCUCCGUCGAGGACCGGUACGGCCGCCACUCGACAUGAGGAUCACCCAUGUCCUCUCUCGCG | 31.3 | 13.8 |  |  | 
GAGGAAACUCACAUGAGGAUCACCCAUGUACGAGGACCGGUACGGCCGCCACUCGAAACCAUGGGCGGUAGUACGUGGAAGCUUG | 21.8 | 95.9 |  |  | 
GCUGCAGCUACGGCCGCCACUGUUACGUGAGACAUGAGGAUCACCCAUGUUGAUGUUUUACAGAAUAGGACCGGGUAGUUGUAGU | 9.07 | 10.2 |  |  | 
GGACUCGUCACGGCCGCCACUGCGGUGGUGUGACAUGAGGAUCACCCAUGUUGUCAUGCGGCCCUUAGGACCGGGUGUCGCUUCC | 169 | 198 |  |  | 
GGAUAGGACACGGCCGCCACUACCUAGGAUACUAGAAACAUUUCCUCACAUGAGGAUCACCCAUGUAGGACCGGGUGUCCUAUCG | 273 | 115 |  |  | 
GGCCAUGGAAACAUGGCGGCGGCAUAAGCGCGAGGACCGGUACGGCCGCCACUCGGGCGACAUGAGGAUCACCCAUGUUCCUCAU | 317 | 541 |  |  | 
GGCUAGGUCUCGGCCGCCACUGCUACAUGAGGAUCACCCAUGUACCUGGGCGGUCGCUCCCUCGGCAGGACCGGGAGACAUUCGU | 9.97 | 23 |  |  | 
GGGAGAUAGGCGGCCGCCACUGAUUUUCAUAUAUAUAUAACAUGAGGAUCACCCAUGUAGAUAUACAGGACCGGGCCUAUUUUUU |  |  | 17.4 | 16.2 | 
GGGUGGUAGGCGGCCGCCACUGAUUUUCAUUCCUAGAUGACAUGAGGAUCACCCAUGUUUAUGGGCAGGACCGGGCCUGCUGUGG |  |  | 62.7 | 55.7 | 
GGGUGGUAGGCGGCCGCCACUGAUUUUUAUUUAUAGAUGACAUGAGGAUCACCCAUGUUUAUAUGCAGGACCGGGCCUGUUGUGG |  |  | 15.7 | 14.2 | 
GGUUGGUCCUCACAUGAGGAUCACCCAUGUCGAGGACCGGUACGGCCGCCACUCGAUUGUACCAGGGCUUAAGAGCCUAUGAGCA | 11.1 | 8.44 |  |  | 
GUACACUAGUCGGCCGCCACUGUUACAUGAGGAUCACCCAUGUAGGAUCACCCAUGACAUGAGGAUAGGACCGGGACGCAUGAGG | 45 | 41.3 |  |  | 
GUCCUCAUGACGGCCGCCACUACACAUGAGGAUCACCCAUGUAAUGAUCCCUUAAAUGAUAAUAGUAGGACCGGGUCACUGUAAG |  |  | 457 | 699 | 
GUGAGCGCCGAACAUCGCUGGUCCUCUAUCCGAGGACCGGUACGGCCGCCACUCGACAUGAGGAUCACCCAUGUUGGCACUGGCG | 9.37 | 10.7 |  |  | 
GUUAUAUGAAAACAUAUAACAGUGGGUGAACGAGGACCGGUACGGCCGCCACUCGGACAUGAGGAUCACCCAUGUCCAUGUGAAA | 15.8 | 41.4 |  |  | 
GUUUUAUACUCGGCCGCCACUGAGAGAGUCAUGUAAACAUGAGGAUCACCCAUGUAAUAUAUAUACAGGACCGGGAGUAGGGUAA | 12.9 | 15.4 |  |  | 
UAAGUUAGGGCGGCCGCCACUCGAACAUGAGGAUCACCCAUGUAAAUUAAUUAAAGGACAUGAAUGAGGACCGGGCCAAGUUAGA |  |  | 15.7 | 13.4 | 
UAAUAAGUACCGGUCCUCAGAUCCUCAUGUCGAGGACCGGUACGGCCGCCACUCGAAACAUGAGGAUCACCCAUGUAAUAAUAAU | 39.5 | 31.5 |  |  | 
UGUAUGUGAAGUGAUACCAGUCCAUAAACUGGAACAUGAGGAUCACCCAUGUAAUGGGUGGACCCUUGGCAGCACUUCUCAUACU |  |  |  |  | apparent Kd [2, 7]: 122 nM; apparent Kd [2, 8]: 136 nM
UUAGAUAUGACGGAUACCAGCGUGUUGUAGAACAUGAGGAUCACCCAUGUAGUGAUCAUGCGCCCUUGGCAGCUGGUAUGUUUGG |  |  |  |  | apparent Kd [2, 7]: 262 nM; apparent Kd [2, 8]: 829 nM
UUAGAUAUGACGGAUACCAGCGUGUUGUAGAACAUGAGGAUCACCCAUGUAGUGAUCGAGCGCCCUUGGCAGCUGGUAUGUUUGG |  |  |  |  | apparent Kd [2, 7]: 179 nM; apparent Kd [2, 8]: 482 nM
UUUUUCGCGGGUGAUACCAGCAAAGCUGUACUGGUCUGGUACAUGAGGAUCACCCAUGUUUGCCCUUGGCAGCGCUCGGGAGAAG |  |  |  |  | apparent Kd ([2]; designed as: OFF switch for theophylline, no ligand): 29.5 nM; apparent Kd ([2]; ligand present: theophylline, designed as: OFF switch for theophylline): 71.9 nM
